Data published in ChEMBL document CHEMBL4513216, “Probing the Open Global Health Chemical Diversity Library for Multistage-Active Starting Points for Next-Generation Antimalarials” (ACS Infect Dis, 2020).

Test: Toxicity liver stage against HepG2, at 10uM
Type: cell-based
Set-up: test concentration 10 uM, cell line HepG2-A16-CD81EGFP
Conditions: human, HepG2-A16-CD81EGFP cells; read-out: INHIBITION
Summary of the method: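 Uninfected HepG2-A16-CD81EGFP cells, 3 × 10^3 per well, 1536-well, plated on prespotted compound at 10 μM final, parasite-free screening media added to match infected plates; puromycin 10 μM positive, DMSO 0.5% negative; run in parallel with 48 h PbLuc assay at 37 °C, 5% CO2; viability by CellTiter-Glo luminescence, normalized to controls.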

With `CC(C)NC(=O)N1CCC2(CC(=O)N(c3cccc(C#N)c3)C2)C1` (centres undefined) the cytotoxicity at 10 µM was 5.66%.
`CC(C)c1cc(NCC2(CO)CCC2)ncn1` gave a cytotoxicity at 10 µM of 4.66%.
`CC(C)[C@H]1CN(Cc2ccccn2)C[C@@H]1NS(=O)(=O)C1CC1` showed a cytotoxicity at 10 µM of -0.578%.
In the case of `CC(C)=CCN1CCN(Cc2cccc(C)n2)CC1CCO` (centres undefined), the cytotoxicity at 10 µM is reported as 1.99%.
Compound `COCCN1CCC(CNC(=O)Nc2ccc(SC(F)(F)F)cc2)C1` (centres undefined) has a cytotoxicity at 10 µM of -11.6%.
`CC(=O)N[C@@H]1CN(C2CCN(c3cccc(C)c3C)CC2)C[C@H]1C(C)C` gave a cytotoxicity at 10 µM of -11.7%.
`C=C(C)COc1cccc(CNC(CC)c2ccnn2C)c1` (centres undefined) showed a cytotoxicity at 10 µM of -4.21%.
With `CC(C)=CCC/C(C)=C/CN1CCN(C)C2(CCNC(=O)CC2)C1` (centres undefined) the cytotoxicity at 10 µM was -54.1%.
With `CCc1nccn1CCC(=O)N1CCN(c2ccccc2C)CC1C` (centres undefined) the cytotoxicity at 10 µM was 11%.
For `Cc1c(CN2CC[C@@H](N3CCC(O)CC3)[C@H](O)C2)[nH]c2ccc(F)cc12`, the cytotoxicity at 10 µM was 4.07%.
Work on `CCc1cc(CN(C)C(=O)C2CC(=O)N(c3cccc(O)c3)C2)on1` (centres undefined) yielded a cytotoxicity at 10 µM of -1.72%.
Work on `Cc1cnn(CCCn2ncc(N3CCC(CN)C3)cc2=O)c1` (centres undefined) yielded a cytotoxicity at 10 µM of -48.2%.
For `CSCc1ccc(N2CCC(C(O)CC(C)C)CC2)nc1` (centres undefined), the cytotoxicity at 10 µM was 11.4%.
Compound `Cc1nsc(NC(=O)N2CCCCC2CCO)n1` (centres undefined) has a cytotoxicity at 10 µM of -45.7%.
In the case of `Cc1ccc2nc(C)cc(C(=O)N[C@H]3COC[C@@H]3N3CCOCC3)c2c1`, the cytotoxicity at 10 µM is reported as -42.2%.
Compound `Cc1cc(CNc2nccc(N)n2)c2[nH]c(C)c(C)c2c1` has a cytotoxicity at 10 µM of -1.86%.
For `COc1ccc(Oc2ncccc2C(F)(F)F)cc1CN1CCCC1`, the cytotoxicity at 10 µM was 4.22%.
Compound `Cc1nccn1CCC1CCCCN1C(=O)c1ccc(N(C)C)cc1` (centres undefined) has a cytotoxicity at 10 µM of 0.811%.
`OC1(CNCCSc2ccccn2)CNCCOC1` (centres undefined) showed a cytotoxicity at 10 µM of -9.41%.
In the case of `O=C(Cc1nc(-c2ccncc2)n[nH]1)NCCCN1CCOCC1`, the cytotoxicity at 10 µM is reported as -1.8%.
Work on `Cc1c[nH]c(CN2CCCn3nc(CNS(C)(=O)=O)cc3C2)n1` yielded a cytotoxicity at 10 µM of 1.79%.
With `O=C(C1CCCC1)N1CCC(C2CCN(Cc3ccc(Cl)cc3)C2)CC1` (centres undefined) the cytotoxicity at 10 µM was -2.45%.
In the case of `COc1cc(NC(=O)c2ccc(CN3CC[C@H](O)C3)cc2)cc(OC)c1`, the cytotoxicity at 10 µM is reported as 10.5%.
In the case of `CN1CCCC1c1ccc(C(=O)N2CCc3ccccc3C2)s1` (centres undefined), the cytotoxicity at 10 µM is reported as 1.66%.
Compound `CSc1ccc(-c2nc(CN3CCC(NC(C)=O)C3)c(C)o2)cc1` (centres undefined) has a cytotoxicity at 10 µM of 1.24%.
`Cc1ccsc1[C@@H]1CCN(C(=O)c2cc3ccccc3[nH]2)C[C@H]1O` showed a cytotoxicity at 10 µM of 29%.
For `O=C(NCCCNc1ccc(C(F)(F)F)cn1)c1ccc(F)cc1`, the cytotoxicity at 10 µM was -8.72%.
`Cc1ccccc1-c1cc(C(=O)N2CCCC(n3ccnc3C)C2)[nH]n1` (centres undefined) showed a cytotoxicity at 10 µM of 14.3%.
`Cc1csc(NC(=O)CN2CCc3c(nc(C4CC4)n3C)C2)n1` showed a cytotoxicity at 10 µM of -6.6%.
For `O=C(Cc1ccc(F)c(Br)c1)N1CCN(CCO)CC1`, the cytotoxicity at 10 µM was -11.5%.
Compound `CCc1nccn1C1CCCN(C(=O)c2cnc3onc(C)c3c2)C1` (centres undefined) has a cytotoxicity at 10 µM of -15.9%.
`CC(c1ccco1)N(C)Cc1nc2c(cnn2C)c(=O)[nH]1` (centres undefined) showed a cytotoxicity at 10 µM of -3.29%.
For `CCc1ncc2c(n1)CN(CC(=O)Nc1ccc(Cl)cn1)CC2`, the cytotoxicity at 10 µM was 1.47%.
For `Cc1nn(-c2ccccc2)cc1C(=O)N1CCCC(n2cccn2)C1` (centres undefined), the cytotoxicity at 10 µM was 1.3%.
Compound `CC(=O)Nc1nc(C(=O)NCc2ccc(N3CCCCCC3)nc2)cs1` has a cytotoxicity at 10 µM of 4.74%.
In the case of `Cn1cc(CN2CC[C@H]3O[C@H](C(=O)NC4CC4)CC[C@H]32)c2ccccc21`, the cytotoxicity at 10 µM is reported as 8.82%.
In the case of `COc1ccc(C(C)NCc2ccc(OC)c(OC)c2OC)cc1F` (centres undefined), the cytotoxicity at 10 µM is reported as 55.9%.
Compound `Cn1cnc(S(=O)(=O)N2CC3(CCN(CC4CC4)C3)C2)c1` has a cytotoxicity at 10 µM of -99.2%.
`C1CC(N2Cc3nnn(CC4CC4)c3C(COCC3CC3)C2)C1` (centres undefined) gave a cytotoxicity at 10 µM of 5.57%.
Compound `CCN(CC)C(=O)c1nc2c(s1)CCN(Cc1cccc(OC)c1)CC2` has a cytotoxicity at 10 µM of 2.77%.
Compound `Cc1cc(C)cc(CN2C[C@@H]3OCCN(CC(=O)N(C)C)[C@@H]3C2)c1` has a cytotoxicity at 10 µM of -92.9%.
Work on `O=C(c1cccs1)N1CCCC2(COCCN(c3cccnc3)C2)C1` (centres undefined) yielded a cytotoxicity at 10 µM of -70.3%.
With `Cc1ccc2c(n1)N(CC(C)C)CCN(S(C)(=O)=O)C2` the cytotoxicity at 10 µM was -65.7%.
In the case of `Cc1ccc(C(=O)N2CC[C@H]3[C@H]2CCN3CC2CCOCC2)cc1F`, the cytotoxicity at 10 µM is reported as -83.3%.
Work on `CS(=O)(=O)N1C[C@@H]2COC[C@]2(CN2CCOCC2)C1` yielded a cytotoxicity at 10 µM of 0.472%.
For `Cc1nnc(N2C[C@H]3OCC[C@H]3[C@H](C(=O)NCC3CC3)C2)s1`, the cytotoxicity at 10 µM was 2.03%.
Work on `Cc1nc(CN2CCCn3cnc(COC(C)C)c3C2)cs1` yielded a cytotoxicity at 10 µM of -73.4%.
In the case of `COc1cccc(CN2C[C@@H]3COC[C@]3(COc3cccnc3)C2)c1`, the cytotoxicity at 10 µM is reported as -64.7%.
Compound `Cc1n[nH]cc1CNCc1cccc(OCC(F)(F)F)c1` has a cytotoxicity at 10 µM of 2.75%.
`Cc1cc(CN2C[C@@H](C)[C@@]3(CCN(C)C3=O)C2)oc1C` gave a cytotoxicity at 10 µM of 8.34%.
Compound `COc1ccc(C(=O)N2Cc3cc(C)ccc3OCC2CN(C)C)cc1` (centres undefined) has a cytotoxicity at 10 µM of -14.5%.
`Cc1ccc(CN2CC[C@H]3O[C@@H](C(=O)N4CCCO4)CC[C@H]32)s1` showed a cytotoxicity at 10 µM of -3.29%.
In the case of `CC(C)CNC(=O)[C@H]1C[C@H]2CN(Cc3cccnc3)C[C@@H]1O2`, the cytotoxicity at 10 µM is reported as -1.16%.
In the case of `CN(C)S(=O)(=O)N1C[C@H]2CC[C@@H](C1)N(CCC(=O)NCc1ccco1)C2`, the cytotoxicity at 10 µM is reported as -6.74%.
